Assay outcomes: PubChem, Broad Institute
Compounds with a hit are over-represented: about 2.6% of the library has one in this group of screens.
SR-BI DiI-HDL act = activators of SR-BI mediated HDL lipid uptake. CHO ldlA[mSR-BI] cells, DiI-HDL uptake fluorescence, 3 h; 100 = double the neutral-control signal. activation, % at 12.5 µM. 320,000 tested, 0.096% active;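 active means mean replicate activation of at least 60% and every replicate at or above 60%; inconclusive means mean or all-replicate condition met, but not both; inactive means mean below 60% and not all replicates reaching 60%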
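Material: SR-BI-overexpressing, LDLR-lacking CHO cells | Dosing: Single compound concentration, delivered by pin transfer | Probe or stimulus: Labelled HDL, 10 µg/mL | Signal: Bottom-read cell fluorescence after medium removal, ex 550/em 595 nm | Schedule: 3 h, 37 °C | Evaluation: HDL uptake via cellular fluorescence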
Ecoli rRNA inh = inhibits bacterial ribosomal RNA function over humanized ribosomes; E. coli WT GFP vs humanized-ribosome RFP mutants, fluorescence, 24 h; hits give low values; DMSO median 0, no signal -100; GFP signal change (wild-type ribosome), % (test concentration not listed); 350,000 tested, 1.6% active;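 active means significant combined selectivity score with lowered wild-type GFP, culture density cut under 30%, mutant RFP and density less affected; inactive means any of these conditions unmet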
dFosB act-1 = enhances mouse delta FosB homodimer DNA binding; activation, % at 25 µM; 340,000 tested, 0.99% active; purified delta FosB, TAMRA-CDK5 oligo fluorescence polarization; percent of positive-control signal above neutral wells; P13346;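 active means mean activation above about 17%, with every replicate also reaching it, limit read from the data, passing the limit was not always enough; inconclusive means only one of the two conditions met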
Target sequence (P13346 whole entry, looked up): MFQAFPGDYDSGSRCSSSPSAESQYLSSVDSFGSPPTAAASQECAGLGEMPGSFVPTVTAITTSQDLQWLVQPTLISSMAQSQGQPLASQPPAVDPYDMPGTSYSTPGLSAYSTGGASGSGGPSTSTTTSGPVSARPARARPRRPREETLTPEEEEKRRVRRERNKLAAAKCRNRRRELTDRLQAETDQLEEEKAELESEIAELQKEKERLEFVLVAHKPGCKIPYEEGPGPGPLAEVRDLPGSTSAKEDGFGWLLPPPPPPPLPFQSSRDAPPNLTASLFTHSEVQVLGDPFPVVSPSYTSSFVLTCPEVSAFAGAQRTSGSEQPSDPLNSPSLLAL
SR-BI DiI inh = blocks mouse SR-BI lipid uptake from DiI-HDL; ldlA[mSR-BI] CHO cells, DiI-HDL uptake fluorescence, 3 h; inhibition, % at 12.5 µM; 320,000 tested, 0.96% active;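 active means mean replicate inhibition of at least 70% and a set share of replicates each scoring 70 or more; inconclusive means meets just one of the two criteria; inactive means fails both criteria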
PvdQ acylase = P. aeruginosa PvdQ acylase inhibition | purified PvdQ acylase, fluorescence plate reader | inhibition, % at 10 µM | 340,000 tested, 0.063% active; in the data active means inhibition above about 30%, passing the limit was not always enough; inconclusive means no clear call, values can overlap the other calls
XiGFP reactiv = activators of X-chromosome reactivation in mouse fibroblasts. XiGFP mouse fibroblasts, % GFP-positive cells imaging, 3 d; cells co-treated with 5-aza-dC sensitizer; scaled so ellipticine positive control = 100%. activation, % at 7.58 µM. 360,000 tested, 0.055% active. AID 743238;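 active means mean normalized replicate activation at least 10% and every replicate at or above 10%; inconclusive means only one of the two criteria met; inactive means mean below 10% and not all replicates reach 10%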
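System: 68-5-11 XiGFP fibroblast line; Timing: 3 days compound exposure; Compound dosing: one concentration, pinned; Benchmarks: positive control ellipticine, 6 µM final; Buffer or medium: DMEM containing 5-aza-dC.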
dFosB act-2 = delta FosB (mouse) homodimer activation | shares compounds with dFosB act-1 | purified delta FosB, TAMRA-CDK5 oligo fluorescence polarization; normalised: neutral wells 0, positive control 100 | activation, % at 24.9 µM | 2,400 tested, under 10 active | AID 588690;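 active means highest replicate activation at or above 34% and every replicate reaching that threshold; inconclusive means meets only one of the two criteria; inactive means meets neither criterion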;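 further: higher polarization means more probe DNA bound by delta FosB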
AID977621 = growth inhibition of wild-type GFP E. coli, dose response, H69 mutant RFP, cherry-pick. AID 977621. E. coli wild-type GFP strain growth, fluorescence, 24 h. shares compounds with Ecoli rRNA inh. 1,900 tested, under 10 active. activity change, negative = inhibition at 50 µM;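 active means Wild-type ribosome reporter drop at least double the humanized mutant ribosome reporter drop, growth loss under a set limit; inconclusive means no clear call, values can overlap the other calls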;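 further: wild-type GFP and H69 mutant RFP strains grown together 50/50 in each well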
AID977628 = growth of wild-type and h24-humanized E. coli strains – h24 mutant RFP vs wild-type GFP, cherry-pick, dose response | shares compounds with Ecoli rRNA inh | E. coli WT GFP strain growth, fluorescence, 24 h | activity change, negative = inhibition at 50 µM | 1,900 tested, under 10 active;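 active means compound lowering the normal-ribosome reporter at least twice as much as the humanized-ribosome reporter, growth loss under a set limit; inconclusive means no clear call, values can overlap the other calls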;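 further: wild-type GFP and h24 humanized RFP strains co-cultured 1 to 1 per well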
Hits are given with their value.

What do the screens show for `Cc1ccccc1CNC(=O)C1CCCN(c2nnc(C)c3c(C)n(-c4ccccc4)nc23)C1` (stereo not given)?
SR-BI DiI-HDL act: inactive; Ecoli rRNA inh: inactive; dFosB act-1: 17.8; SR-BI DiI inh: inactive; PvdQ acylase: inactive; XiGFP reactiv: inactive; dFosB act-2: inactive

Results for Cc1ccc2oc(=O)n(CCOc3ccccc3C)c2c1 ?
SR-BI DiI-HDL act: inactive; Ecoli rRNA inh: inactive; dFosB act-1: inactive; SR-BI DiI inh: inactive; PvdQ acylase: inactive; XiGFP reactiv: inactive

Results for CN(CC(=O)Nc1ccccc1Cl)C(=O)COC(=O)c1ccc(-c2ccc(O)cc2)cc1 ?
SR-BI DiI-HDL act: inactive; Ecoli rRNA inh: inactive; dFosB act-1: 44.8; SR-BI DiI inh: inactive; PvdQ acylase: inactive; XiGFP reactiv: inactive; dFosB act-2: inactive

What do the screens show for `CCOC(=O)c1c(CSC(=N)N)n(-c2ccccc2)c2cc(Br)c(OC(C)=O)cc12`?
SR-BI DiI-HDL act: inactive; Ecoli rRNA inh: -42.9; dFosB act-1: 30.4; SR-BI DiI inh: inactive; PvdQ acylase: inactive; XiGFP reactiv: inactive; dFosB act-2: inconclusive

Results for CCOC(=O)Nc1ccc2c(CN3CCN(S(=O)(=O)c4ccccc4F)CC3)cc(=O)oc2c1 ?
SR-BI DiI-HDL act: inactive; Ecoli rRNA inh: inactive; dFosB act-1: inactive; SR-BI DiI inh: inactive; PvdQ acylase: inactive; XiGFP reactiv: inactive

Results for CC(=O)N1CCN(c2nc3ccc(Br)cc3s2)CC1 ?
SR-BI DiI-HDL act: inactive; Ecoli rRNA inh: inactive; dFosB act-1: inactive; SR-BI DiI inh: inactive; PvdQ acylase: inactive; XiGFP reactiv: inactive

What do the screens show for `COc1ccc(-c2c(C#Cc3ccsc3)c3cc(-c4cccc5[nH]ccc45)ccc3n2C)cc1`?
SR-BI DiI-HDL act: inactive; Ecoli rRNA inh: inactive; dFosB act-1: inactive; SR-BI DiI inh: inactive; PvdQ acylase: inactive; XiGFP reactiv: inactive

Results for O=C(Nc1c(-c2ccccc2)nc2ncccn12)c1cc2ccccc2oc1=O ?
SR-BI DiI-HDL act: inactive; Ecoli rRNA inh: inactive; dFosB act-1: 38; SR-BI DiI inh: inactive; PvdQ acylase: inactive; XiGFP reactiv: inactive; dFosB act-2: inactive

Results for CCOC(=O)c1c(NC(=O)c2cc(C)oc2C)sc(C(=O)Nc2ccc(Cl)cc2)c1C ?
SR-BI DiI-HDL act: inactive; dFosB act-1: inactive; SR-BI DiI inh: inactive; PvdQ acylase: inactive

Results for CC(C)C(=O)Nc1ccc(-c2ccc3nncn3n2)cc1 ?
Ecoli rRNA inh: inactive; dFosB act-1: inactive; PvdQ acylase: inactive; XiGFP reactiv: inactive

Results for COc1ccc(-n2c(=S)[nH]c3cc(C(=O)Nc4ccc(OC)c(OC)c4)ccc3c2=O)cc1 ?
SR-BI DiI-HDL act: inactive; dFosB act-1: 126.7; SR-BI DiI inh: inactive; PvdQ acylase: inactive; dFosB act-2: inactive

Results for O=C(N/N=C/c1cccc2cccnc12)c1ccccc1O ?
Ecoli rRNA inh: inactive; dFosB act-1: inactive; PvdQ acylase: inactive; XiGFP reactiv: inactive

How did COc1ccc(C(=O)N(C)CCOc2ccc(Cl)cc2)cc1S(=O)(=O)N1CCCC1 do in these assays?
Ecoli rRNA inh: inactive; XiGFP reactiv: inactive

Results for CSc1ccc(S(=O)(=O)NCC(=O)OCCOc2ccccc2)cc1[N+](=O)[O-] ?
SR-BI DiI-HDL act: inactive; Ecoli rRNA inh: inactive; dFosB act-1: 27.5; SR-BI DiI inh: inactive; PvdQ acylase: inactive; XiGFP reactiv: inactive; dFosB act-2: inactive

What do the screens show for `CCOc1ccc2c(C)nc(NC3=NC(C)(C)C=C(C)N3)nc2c1`?
SR-BI DiI-HDL act: inactive; dFosB act-1: 25.6; SR-BI DiI inh: inactive; PvdQ acylase: inactive; dFosB act-2: inconclusive

How did CC(C)C(=O)Nc1ccc(C(=O)Nc2ccc(S(=O)(=O)N3CCOCC3)cc2)cc1 do in these assays?
SR-BI DiI-HDL act: inactive; dFosB act-1: inactive; SR-BI DiI inh: inactive; PvdQ acylase: inactive

Results for Cc1nc(=O)c(-c2ccccc2)c(C)n1-c1cccc(C(=O)O)c1 ?
SR-BI DiI-HDL act: inactive; dFosB act-1: inactive; SR-BI DiI inh: inactive; PvdQ acylase: inactive

How did COc1cc(C)c(CN2CCN(c3ncccn3)CC2)cc1C do in these assays?
Ecoli rRNA inh: inactive; XiGFP reactiv: inactive

How did C/C(=N\NC(=O)c1c(Cl)c(C)nn1C)c1cccc(NC(=O)COc2ccccc2)c1 do in these assays?
SR-BI DiI-HDL act: inactive; dFosB act-1: 29; SR-BI DiI inh: inactive; PvdQ acylase: inactive; dFosB act-2: inactive

What do the screens show for `O=C(Cn1c(CO)nc2ccccc21)NCCc1ccc(F)cc1`?
SR-BI DiI-HDL act: inactive; Ecoli rRNA inh: -18.5; dFosB act-1: inactive; SR-BI DiI inh: inactive; PvdQ acylase: inactive; XiGFP reactiv: inactive; AID977621: inconclusive

How did O=C(Cn1nnc(-c2ccccc2)n1)Nc1cccc(S(=O)(=O)N2CCOCC2)c1 do in these assays?
SR-BI DiI-HDL act: inactive; Ecoli rRNA inh: inactive; dFosB act-1: inactive; SR-BI DiI inh: inactive; PvdQ acylase: inactive; XiGFP reactiv: inactive

How did CC(C)(C)OC(=O)N[C@@H](Cc1ccccc1)c1nnc(SCC(=O)c2ccc(Cl)cc2)o1 do in these assays?
SR-BI DiI-HDL act: inactive; dFosB act-1: 43.8; SR-BI DiI inh: inactive; PvdQ acylase: inactive; dFosB act-2: inactive

What do the screens show for `Cc1ccccc1CSc1nnc(-c2ccncc2)o1`?
SR-BI DiI-HDL act: inactive; Ecoli rRNA inh: -18.9; dFosB act-1: inactive; SR-BI DiI inh: inactive; PvdQ acylase: inactive; XiGFP reactiv: inactive; AID977628: inconclusive

Results for COc1ccc(-c2nnc(SCC(=O)c3cc(C)n(Cc4cccs4)c3C)o2)cc1 ?
SR-BI DiI-HDL act: inactive; dFosB act-1: 42.8; SR-BI DiI inh: inactive; PvdQ acylase: inactive; dFosB act-2: inactive

How did COc1cc2c(cc1OC)C(C)N(C(=O)c1cc3c(=O)oc4ccc(C)cc4c3s1)CC2 (stereo not given) do in these assays?
SR-BI DiI-HDL act: inactive; Ecoli rRNA inh: inactive; dFosB act-1: 41; SR-BI DiI inh: inactive; PvdQ acylase: inactive; XiGFP reactiv: inactive; dFosB act-2: inactive
